One assay concerns MM1.S. The assay is described as follows: Antiproliferative activity against human MM1.S cells assessed as reduction in cell proliferation incubated for 72 hrs by MTS assay. It is filed as functional, cell-based. Put shortly:
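MM1.S cells seeded at 2 × 10^5 cells/well, exposed 72 h in triplicate across 12.5–500 nM. Proliferation read by MTS dye absorbance. EC50 fitted with an [inhibitor] vs. normalized response model; uncertainty given as standard error.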

For assay [1], the target named is T1, CREB-binding protein/Histone acetyltransferase p300 (Homo sapiens) (UniProt Q09472+Q92793). The assay is described as follows: Protac activity at p300/CBP degradation in human MM1.S cells assessed as amount p300 remaining at 10 uM incubated for 24 hrs by pulldown-based Western blot analysis. The format is cell-based. In a few lines: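 MM1.S cells at 2 × 10^6 cells/well in RPMI 1640, pre-incubated 24 h at 37 °C, 5% CO2, then exposed 24 h at 1, 5 or 10 µM. RIPA lysates run on 3–8% tris-acetate SDS gels and probed for p300 and β-actin. Band intensity expressed relative to the lane's DMSO vehicle and β-actin loading control.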
T1 sequence (Q09472 whole entry, looked up): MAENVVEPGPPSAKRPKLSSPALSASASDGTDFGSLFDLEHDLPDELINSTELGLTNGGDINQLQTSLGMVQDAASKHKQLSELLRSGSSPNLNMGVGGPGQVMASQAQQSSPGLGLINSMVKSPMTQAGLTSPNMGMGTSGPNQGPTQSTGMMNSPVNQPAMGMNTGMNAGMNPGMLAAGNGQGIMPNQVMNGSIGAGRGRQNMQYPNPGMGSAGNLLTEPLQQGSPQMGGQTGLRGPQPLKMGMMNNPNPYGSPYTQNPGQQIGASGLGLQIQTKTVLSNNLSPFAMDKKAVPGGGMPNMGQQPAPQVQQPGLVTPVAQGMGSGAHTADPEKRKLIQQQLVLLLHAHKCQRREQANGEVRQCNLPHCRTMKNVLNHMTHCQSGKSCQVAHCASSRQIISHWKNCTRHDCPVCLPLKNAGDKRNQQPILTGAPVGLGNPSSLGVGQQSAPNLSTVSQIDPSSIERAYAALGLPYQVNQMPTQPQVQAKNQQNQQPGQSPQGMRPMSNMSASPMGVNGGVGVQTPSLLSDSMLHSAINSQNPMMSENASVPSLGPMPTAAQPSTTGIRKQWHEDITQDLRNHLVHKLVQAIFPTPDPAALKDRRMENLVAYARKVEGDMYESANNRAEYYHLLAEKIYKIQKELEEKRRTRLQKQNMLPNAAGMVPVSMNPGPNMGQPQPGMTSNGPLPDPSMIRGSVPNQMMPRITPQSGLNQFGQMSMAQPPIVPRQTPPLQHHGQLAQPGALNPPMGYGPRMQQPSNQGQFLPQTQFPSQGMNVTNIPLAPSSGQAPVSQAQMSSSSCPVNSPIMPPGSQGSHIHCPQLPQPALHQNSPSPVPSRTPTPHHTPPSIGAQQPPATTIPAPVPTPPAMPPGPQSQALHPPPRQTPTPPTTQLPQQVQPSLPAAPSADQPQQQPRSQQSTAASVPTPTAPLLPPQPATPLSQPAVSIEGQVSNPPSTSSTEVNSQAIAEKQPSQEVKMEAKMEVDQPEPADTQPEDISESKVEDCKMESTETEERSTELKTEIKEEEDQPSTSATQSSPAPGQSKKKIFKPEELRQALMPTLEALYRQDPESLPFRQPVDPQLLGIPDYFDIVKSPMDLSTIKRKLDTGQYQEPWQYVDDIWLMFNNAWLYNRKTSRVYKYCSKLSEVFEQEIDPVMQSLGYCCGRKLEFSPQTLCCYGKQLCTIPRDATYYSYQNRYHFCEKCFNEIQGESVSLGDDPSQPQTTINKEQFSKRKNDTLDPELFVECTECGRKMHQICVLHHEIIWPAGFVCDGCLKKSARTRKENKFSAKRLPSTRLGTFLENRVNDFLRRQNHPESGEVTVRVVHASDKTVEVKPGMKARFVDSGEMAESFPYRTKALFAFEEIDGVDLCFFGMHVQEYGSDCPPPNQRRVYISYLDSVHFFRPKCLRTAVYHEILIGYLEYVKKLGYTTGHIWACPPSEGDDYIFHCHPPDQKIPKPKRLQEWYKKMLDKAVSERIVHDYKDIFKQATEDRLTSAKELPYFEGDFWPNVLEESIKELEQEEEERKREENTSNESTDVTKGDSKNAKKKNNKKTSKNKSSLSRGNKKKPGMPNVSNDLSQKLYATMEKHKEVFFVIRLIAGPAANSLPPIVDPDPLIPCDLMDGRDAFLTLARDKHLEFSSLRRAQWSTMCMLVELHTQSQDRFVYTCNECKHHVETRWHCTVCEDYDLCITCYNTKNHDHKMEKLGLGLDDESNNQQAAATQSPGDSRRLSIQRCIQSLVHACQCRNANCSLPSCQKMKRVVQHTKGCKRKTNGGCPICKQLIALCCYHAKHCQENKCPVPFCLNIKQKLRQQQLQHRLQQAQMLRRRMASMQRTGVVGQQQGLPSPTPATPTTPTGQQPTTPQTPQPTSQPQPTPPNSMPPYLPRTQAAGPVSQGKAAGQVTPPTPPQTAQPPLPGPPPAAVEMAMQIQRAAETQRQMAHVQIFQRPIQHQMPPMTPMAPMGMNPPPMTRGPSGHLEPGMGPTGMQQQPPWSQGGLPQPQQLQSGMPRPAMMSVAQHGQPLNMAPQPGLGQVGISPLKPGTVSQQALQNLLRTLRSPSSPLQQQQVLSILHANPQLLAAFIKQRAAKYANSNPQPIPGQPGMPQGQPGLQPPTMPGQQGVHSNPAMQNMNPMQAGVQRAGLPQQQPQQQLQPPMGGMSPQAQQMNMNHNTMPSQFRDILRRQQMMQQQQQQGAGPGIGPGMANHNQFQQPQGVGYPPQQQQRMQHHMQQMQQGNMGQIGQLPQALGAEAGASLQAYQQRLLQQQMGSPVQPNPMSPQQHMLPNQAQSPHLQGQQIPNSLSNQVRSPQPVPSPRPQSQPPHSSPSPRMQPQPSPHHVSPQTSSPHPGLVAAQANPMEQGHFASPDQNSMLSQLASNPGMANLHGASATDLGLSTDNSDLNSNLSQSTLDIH
T1 sequence (Q92793 whole entry, looked up): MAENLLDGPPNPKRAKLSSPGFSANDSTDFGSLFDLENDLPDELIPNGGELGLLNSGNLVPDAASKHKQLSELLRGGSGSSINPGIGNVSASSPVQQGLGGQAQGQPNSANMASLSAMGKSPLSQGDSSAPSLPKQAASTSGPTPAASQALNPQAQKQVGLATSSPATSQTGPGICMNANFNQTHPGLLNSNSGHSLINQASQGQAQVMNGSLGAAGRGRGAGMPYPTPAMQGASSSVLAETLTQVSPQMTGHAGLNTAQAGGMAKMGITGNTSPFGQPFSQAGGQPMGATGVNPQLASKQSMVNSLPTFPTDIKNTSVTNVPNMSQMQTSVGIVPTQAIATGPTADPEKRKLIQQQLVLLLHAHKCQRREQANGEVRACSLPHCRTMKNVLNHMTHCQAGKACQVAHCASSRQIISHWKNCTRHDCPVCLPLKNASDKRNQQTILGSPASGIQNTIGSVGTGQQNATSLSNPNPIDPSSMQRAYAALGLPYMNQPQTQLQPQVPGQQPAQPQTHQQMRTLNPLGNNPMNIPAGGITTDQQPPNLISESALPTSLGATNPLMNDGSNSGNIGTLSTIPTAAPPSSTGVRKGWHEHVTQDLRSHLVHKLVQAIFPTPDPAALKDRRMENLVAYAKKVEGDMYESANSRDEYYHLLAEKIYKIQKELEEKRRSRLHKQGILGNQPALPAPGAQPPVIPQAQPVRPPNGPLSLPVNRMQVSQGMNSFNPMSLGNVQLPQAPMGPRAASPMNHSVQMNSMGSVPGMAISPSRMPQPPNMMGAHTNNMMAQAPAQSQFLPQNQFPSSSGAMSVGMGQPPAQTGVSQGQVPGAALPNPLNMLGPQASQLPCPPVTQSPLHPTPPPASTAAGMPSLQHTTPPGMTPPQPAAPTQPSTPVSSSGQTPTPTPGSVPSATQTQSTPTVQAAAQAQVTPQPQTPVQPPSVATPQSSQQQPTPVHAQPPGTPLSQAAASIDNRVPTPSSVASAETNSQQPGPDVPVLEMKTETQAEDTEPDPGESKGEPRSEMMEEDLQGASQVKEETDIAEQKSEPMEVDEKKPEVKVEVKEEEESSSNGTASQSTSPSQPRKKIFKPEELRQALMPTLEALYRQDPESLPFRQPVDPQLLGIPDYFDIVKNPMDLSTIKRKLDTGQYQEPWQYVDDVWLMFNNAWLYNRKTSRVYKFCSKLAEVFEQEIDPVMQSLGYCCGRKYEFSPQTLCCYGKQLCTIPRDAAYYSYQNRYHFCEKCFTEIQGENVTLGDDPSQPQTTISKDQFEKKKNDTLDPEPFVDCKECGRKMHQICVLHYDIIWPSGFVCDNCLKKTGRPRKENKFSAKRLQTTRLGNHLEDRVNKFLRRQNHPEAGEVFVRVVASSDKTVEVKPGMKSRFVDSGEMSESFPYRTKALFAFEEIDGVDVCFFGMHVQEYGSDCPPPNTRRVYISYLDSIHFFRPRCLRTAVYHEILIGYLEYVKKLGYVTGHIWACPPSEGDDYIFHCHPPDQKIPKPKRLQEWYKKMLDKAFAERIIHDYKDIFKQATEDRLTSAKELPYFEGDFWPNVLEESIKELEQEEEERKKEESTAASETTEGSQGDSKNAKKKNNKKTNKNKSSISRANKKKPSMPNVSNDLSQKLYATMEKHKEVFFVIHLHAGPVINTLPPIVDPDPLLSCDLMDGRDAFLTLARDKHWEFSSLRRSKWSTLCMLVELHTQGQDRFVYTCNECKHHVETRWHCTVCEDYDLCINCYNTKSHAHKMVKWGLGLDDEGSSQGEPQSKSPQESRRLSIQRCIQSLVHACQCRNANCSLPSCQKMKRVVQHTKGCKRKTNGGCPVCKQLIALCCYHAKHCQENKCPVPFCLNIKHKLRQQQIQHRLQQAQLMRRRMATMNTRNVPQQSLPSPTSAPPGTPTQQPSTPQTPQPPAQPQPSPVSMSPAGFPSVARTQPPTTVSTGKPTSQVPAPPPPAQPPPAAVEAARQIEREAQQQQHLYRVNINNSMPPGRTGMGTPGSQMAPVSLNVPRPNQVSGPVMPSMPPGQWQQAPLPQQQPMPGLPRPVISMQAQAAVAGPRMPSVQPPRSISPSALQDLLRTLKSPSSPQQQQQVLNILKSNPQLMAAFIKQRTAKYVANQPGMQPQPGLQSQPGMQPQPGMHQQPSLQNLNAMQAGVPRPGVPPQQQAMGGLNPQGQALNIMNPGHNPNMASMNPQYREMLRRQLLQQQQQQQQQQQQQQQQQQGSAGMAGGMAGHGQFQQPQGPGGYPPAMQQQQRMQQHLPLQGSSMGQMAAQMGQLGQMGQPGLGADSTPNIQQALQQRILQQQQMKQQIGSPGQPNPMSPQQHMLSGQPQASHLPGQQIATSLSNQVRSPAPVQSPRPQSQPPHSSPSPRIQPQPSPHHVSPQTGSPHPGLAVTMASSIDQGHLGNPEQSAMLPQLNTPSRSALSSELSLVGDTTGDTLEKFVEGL

Assay [2] concerns the target T1, CREB-binding protein/Histone acetyltransferase p300 (Homo sapiens). As to the kind of experiment: Binding affinity to p300/CBP in human OPM-2 cell lysate assessed as p300 pull down and measured after 12 hrs by pulldown-based Western blot analysis. The format is subcellular. Put shortly: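 Biotinylated ligands coupled to streptavidin magnetic beads for 3 h at room temperature in 50 mM Tris pH 7.5, 300 mM NaCl, 0.05% NP40. Beads then incubated with OPM2 cell lysate overnight at 4°C, washed in binding buffer, boiled off in SDS loading buffer. Bound p300 detected by SDS-PAGE and anti-p300 immunoblot.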
On the technique in general: In western blotting, separated proteins are transferred to a membrane and probed.

Consider five compounds from ChEMBL document CHEMBL5107978, “Identification of ligand linkage vectors for the development of p300/CBP degraders” (RSC Med Chem, 2022).

Active and inactive are the calls of the source. No cut-off for these calls is given here.

As usually defined, the EC50 is the concentration at which the effect is half-maximal.

Regarding `C[C@H](N(Cc1ccc(F)cc1)C(=O)CN1C(=O)O[C@@]2(CCc3cc(NC(=O)NCCOCCOCCOCCOCCNc4cccc5c4C(=O)N(C4CCC(=O)NC4=O)C5=O)ccc32)C1=O)C(F)(F)F` (stereo partly drawn), the half-maximal effective concentration (EC50) in the assay with MM1.S is 422 nM. Moreover, the Activity in assay [1] was determined as 9%.

In the case of `C[C@H](N(Cc1ccc(F)cc1)C(=O)CN1C(=O)O[C@@]2(CCc3cc(NC(=O)NCCOCCOCCNc4cccc5c4C(=O)N(C4CCC(=O)NC4=O)C5=O)ccc32)C1=O)C(F)(F)F` (stereo partly drawn), in the assay with MM1.S, the EC50 was 294 nM. Also, the Activity in assay [1] was determined as 49%.

For `CNC(=O)Nc1ccc2c(c1)CC[C@@]21OC(=O)N(CC(=O)N(Cc2ccc(F)cc2)[C@@H](C)C(F)(F)F)C1=O` [A-485], the half-maximal effective concentration (EC50) in the assay on MM1.S turned out to be 139 nM. The result in assay [2] was Active.

Turning to `C[C@H](N(Cc1ccc(F)cc1)C(=O)CN1C(=O)O[C@@]2(CCc3cc(NC(=O)NCCCCNc4cccc5c4C(=O)N(C4CCC(=O)NC4=O)C5=O)ccc32)C1=O)C(F)(F)F` (stereo partly drawn), the Activity in assay [1] worked out at 42%.

For the compound `C[C@H](N(Cc1ccc(F)cc1)C(=O)CN1C(=O)O[C@@]2(CCc3cc(NC(=O)NCCOCCOCCOCCNc4cccc5c4C(=O)N(C4CCC(=O)NC4=O)C5=O)ccc32)C1=O)C(F)(F)F` (stereo partly drawn), the Activity in assay [1] stood at 18%.
